These results are taken from ChEMBL document CHEMBL4196248, “Callyspongidic Acids: Amphiphilic Diacids from the Tropical Eastern Pacific Sponge Callyspongia cf. californica” (J Nat Prod, 2018).

One assay has as its system A2058. The experiment in a line: Cytotoxicity against human A2058 cells measured after 24 hrs by MTT assay. It counts as functional, cell-based. The note with it: A2058, 24 h. Summed up: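 Human-derived A2058 epithelial melanoma cells, run alongside a panel of other human tumour lines by a previously reported protocol; IC50 values derived.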
For assay [1], the system named is Staphylococcus aureus. The assay is described as follows: Antimicrobial activity against methicillin-sensitive Staphylococcus aureus ATCC 29213 at 32 ug/ml measured after 20 hrs by spectrophotometric method. It is filed as functional, organism-based.
Assay [2] has as its system Staphylococcus aureus. The experiment in a line: Antimicrobial activity against methicillin-resistant Staphylococcus aureus MB5393 at 32 ug/ml measured after 20 hrs by spectrophotometric method. It counts as functional, organism-based.
Assay [3] relates to Escherichia coli. The assay is described as follows: Antimicrobial activity against Escherichia coli ATCC 25922 at 32 ug/ml measured after 20 hrs by spectrophotometric method. It counts as functional, organism-based. In outline: (§1)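 Whole-cell growth-inhibition panel: Gram-negative E. coli ATCC25922, K. pneumoniae ATCC700603, P. aeruginosa PAO1 and A. baumannii CL5973, plus fungi A. fumigatus ATCC46645 and C. albicans ATCC64124. Method follows earlier-described protocols. Highest concentration tested 32 μg/mL.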

The subject of assay [4] is Pseudomonas aeruginosa. The assay is described as follows: Antimicrobial activity against Pseudomonas aeruginosa PAO1 at 32 ug/ml measured after 20 hrs by spectrophotometric method. It counts as functional, organism-based. Summed up: as §1
The subject of assay [5] is Aspergillus fumigatus. The experiment in a line: Antimicrobial activity against Aspergillus fumigatus ATCC 46645 at 32 ug/ml measured after 30 hrs by resazurin dye based assay. It is filed as functional, organism-based. In outline: as §1
Assay [6] relates to Klebsiella pneumoniae. The assay is described as follows: Antimicrobial activity against Klebsiella pneumoniae ATCC 700603 at 32 ug/ml measured after 20 hrs by spectrophotometric method. It counts as functional, organism-based. In outline:
as §1

The subject of assay [7] is Acinetobacter baumannii. The assay is described as follows: Antimicrobial activity against Acinetobacter baumannii CL5973 at 32 ug/ml measured after 20 hrs by spectrophotometric method. It counts as functional, organism-based. In outline: as §1
Assay [8] relates to Candida albicans. The experiment in a line: Antimicrobial activity against Candida albicans ATCC 64124 at 32 ug/ml measured after 20 hrs by spectrophotometric method. It counts as functional, organism-based. In outline:
as §1

Assay [9] relates to Acinetobacter baumannii. The experiment in a line: Antimicrobial activity against Acinetobacter baumannii CL5973 at 4 ug/ml measured after 20 hrs by spectrophotometric method. It counts as functional, organism-based.
For assay [10], the system named is Staphylococcus aureus. The experiment in a line: Antimicrobial activity against methicillin-sensitive Staphylococcus aureus ATCC 29213 at 4 ug/ml measured after 20 hrs by spectrophotometric method. It counts as functional, organism-based.
For assay [11], the system named is Candida albicans. The assay is described as follows: Antimicrobial activity against Candida albicans ATCC 64124 at 4 ug/ml measured after 20 hrs by spectrophotometric method. It is filed as functional, organism-based.
Assay [12] relates to Staphylococcus aureus. The experiment in a line: Antimicrobial activity against methicillin-resistant Staphylococcus aureus MB5393 at 4 ug/ml measured after 20 hrs by spectrophotometric method. It counts as functional, organism-based.
Assay [13] concerns Escherichia coli. The experiment in a line: Antimicrobial activity against Escherichia coli ATCC 25922 at 4 ug/ml measured after 20 hrs by spectrophotometric method. It is filed as functional, organism-based.
Assay [14] relates to Klebsiella pneumoniae. The assay is described as follows: Antimicrobial activity against Klebsiella pneumoniae ATCC 700603 at 4 ug/ml measured after 20 hrs by spectrophotometric method. It counts as functional, organism-based.
The subject of assay [15] is Pseudomonas aeruginosa. The assay is described as follows: Antimicrobial activity against Pseudomonas aeruginosa PAO1 at 4 ug/ml measured after 20 hrs by spectrophotometric method. It is filed as functional, organism-based.
In assay [16] the test system is Aspergillus fumigatus. The experiment in a line: Antimicrobial activity against Aspergillus fumigatus ATCC 46645 at 4 ug/ml measured after 30 hrs by resazurin dye based assay. It is filed as functional, organism-based.

Activity calls are given as the source filed them. The rule behind the calls is not given here.

Regarding `CCCCCC/C=C\CCCC[C@H](C(=O)O)[C@@](O)(Cc1ccc(O)cc1)C(=O)O`, the IC50 in the assay on A2058 is above 30 µM. Moreover, the outcome in the assay on Staphylococcus aureus [1], in the assay on Staphylococcus aureus [2], with Escherichia coli [3], in the assay with Pseudomonas aeruginosa [4], in the assay on Aspergillus fumigatus [5] and with Klebsiella pneumoniae [6] was inactive. Further, the result with Acinetobacter baumannii [7] and in the assay with Candida albicans [8] was inactive.

In the assay on A2058, `CCCCCCCCCCC[C@H](C(=O)O)[C@@](O)(Cc1ccc(O)cc1)C(=O)O` yielded an IC50 of 3.2 µM. For the same compound, the result with Acinetobacter baumannii [9], in the assay on Staphylococcus aureus [10], with Candida albicans [11], in the assay with Staphylococcus aureus [12], with Escherichia coli [13] and in the assay on Klebsiella pneumoniae [14] was inactive. Further, the outcome in the assay on Pseudomonas aeruginosa [15] and in the assay with Aspergillus fumigatus [16] was inactive.

The compound `CCCCCCCCCC[C@H](C(=O)O)[C@@](O)(Cc1ccc(O)cc1)C(=O)O` displayed an IC50 in the assay with A2058 of 26 µM. The result with Staphylococcus aureus [1], in the assay on Staphylococcus aureus [2], in the assay on Escherichia coli [3], with Pseudomonas aeruginosa [4], in the assay on Aspergillus fumigatus [5] and in the assay with Klebsiella pneumoniae [6] was inactive. The result in the assay with Acinetobacter baumannii [7] and in the assay with Candida albicans [8] was inactive.

`CCCCCCCCCCCC[C@H](C(=O)O)[C@@](O)(Cc1ccc(O)cc1)C(=O)O` had an IC50 with A2058 of 30 µM. The outcome in the assay on Staphylococcus aureus [1], in the assay with Staphylococcus aureus [2], with Escherichia coli [3], with Pseudomonas aeruginosa [4], in the assay on Aspergillus fumigatus [5] and in the assay on Klebsiella pneumoniae [6] was inactive. The outcome with Acinetobacter baumannii [7] and with Candida albicans [8] was inactive.
